Results from paper PMC11350716 (JACS Au, 2024).

Tests used:
[1] = type: in vivo; conditions: mice, intravenous, 0.02 mg/mouse as ICG, brains harvested after 48 h
How it was run: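 Mice received the test compound or free ICG alone by intravenous injection. Brains were harvested 48 h later and imaged for near-infrared ICG fluorescence, with instrument sensitivity set to 1,600–3,000 (fluorescence intensity a.u.).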

VIPR2 = conditions: read-out: antagonist activity IC50; cited from earlier work

Row | Compound | ICG fluorescence in the brain [1] | IC50 (VIPR2)
1 | CC1(C)C(/C=C/C=C/C=C/C=C2\N(CCCCS(=O)(=O)O)c3ccc4ccccc4c3C2(C)C)=[N+](CCCCS(=O)(=O)[O-])c2ccc3ccccc3c21 [ICG, indocyanine green, reference compound] | but not in the brains | 
2 | CCCC[C@@H]1NC(=O)[C@H](CCC(=O)O)NC(=O)[C@H](C)NC(=O)[C@H](CC(C)C)NC(=O)[C@H](CCCC)NC(=O)[C@H](Cc2ccc(O)cc2)NC(=O)[C@H](CCCCN)NC(=O)[C@H](Cc2ccc(O)cc2)NC(=O)[C@H]([C@@H](C)O)NC(=O)[C@@H](NC(=O)[C@@H]2CCCN2C(=O)[C@@H](NC(=O)CNC(=O)CCOCCOCCOCCOCCn2nnc3c2-c2ccccc2CN(C(=O)CCNC(=O)CCOCCOCCOCCOCCOCCC(=O)NCCC(=O)N2Cc4ccccc4-c4c(nnn4CCNC(=O)CCCCCN4C(=CC=CC=CC=CC5=[N+](CCCCS(=O)(=O)[O-])c6ccc7ccccc7c6C5(C)C)C(C)(C)c5c4ccc4ccccc54)-c4ccccc42)c2ccccc2-3)[C@@H](C)O)CSSC[C@@H](C(=O)O)NC1=O [ICG-KS-487] | Fluorescence was clearly observed | 
3 | Ac-(CPPYLP[KYLC)D]LI-NH2 (bicyclic or more) [KS-133] |  | 25 nM
